Data taken from ChEMBL document CHEMBL2146421, “Synthesis and anticonvulsant activity of some new thiazolo[3,2-a][1,3]diazepine, benzo[d]thiazolo[5,2-a][12,6]diazepine and benzo[d]oxazolo[5,2-a][12,6]diazepine analogues” (Eur J Med Chem, 2011).

Columns and labels:
Mus musculus [1] = test: Anticonvulsant activity in Swiss albino mouse assessed as protection against pentylenetetrazole-induced convulsion at 1.5 mmol/kg, ip treated after 30 mins of pentylenetetrazole measured for 30 mins; format: functional
Mus musculus [2] = test: Anticonvulsant activity in Swiss albino mouse assessed as protection against pentylenetetrazole-induced convulsion at 0.75 mmol/kg, ip treated after 30 mins of pentylenetetrazole measured for 30 mins; format: functional
Mus musculus [3] = test: Anticonvulsant activity in Swiss albino mouse assessed as protection against pentylenetetrazole-induced convulsion at 0.375 mmol/kg, ip treated after 30 mins of pentylenetetrazole measured for 30 mins; format: functional
Mus musculus [4] = test: Neurotoxicity in Swiss albino mouse assessed as inability to climb up backwards in a glass tube within 30 seconds at 1.5 mmol/kg, ip measured after 15 and 25 mins by Chimney test; format: toxicity, organism-based; conditions: in vivo
Procedure, shortened: (§1)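 Chimney test: 15 and 25 min after i.p. dosing (3.0, 1.5, 0.75, 0.375 mmol/kg), inability of mice to climb backwards up a glass tube 25 cm long, 3 cm inner diameter, within 30 s recorded as neurological deficit.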

Mus musculus [5] = test: Neurotoxicity in Swiss albino mouse assessed as effect on motor activity at 1.5 mmol/kg, ip after 30 mins; format: toxicity, organism-based; conditions: in vivo, 0.5 h
Procedure, shortened: (§2)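 Motor activity measured with an activity meter at 0 and 30 min after i.p. dosing, zero time taken as 100%.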

Mus musculus [6] = test: Hypnotic activity in Swiss albino mouse assessed as righting reflex at 1.5 mmol/kg, ip; format: ADME, organism-based; conditions: in vivo
[7] = Toxicity in Swiss albino mouse assessed as mortality at 1.5 mmol/kg, ip measured 7 to 11 mins before pentylenetetrazole challenge; format: organism-based; conditions: in vivo, read-out: Activity
Procedure, shortened: (§3)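 Compounds given i.p. at 3.0, 1.5, 0.75 and 0.375 mmol/kg to 6 mice per compound. Deaths occurring before the PTZ injection were recorded. PTZ (83 mg/kg s.c.) followed 30 min after compound dosing.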

Mus musculus [8] = test: Neurotoxicity in Swiss albino mouse assessed as inability to climb up backwards in a glass tube within 30 seconds at 0.75 mmol/kg, ip measured after 15 and 25 mins by Chimney test; format: toxicity, organism-based; conditions: in vivo; procedure, shortened: as §1
Mus musculus [9] = test: Neurotoxicity in Swiss albino mouse assessed as effect on motor activity at 0.75 mmol/kg, ip after 30 mins; format: toxicity, organism-based; conditions: in vivo, 0.5 h; procedure, shortened: as §2
Mus musculus [10] = test: Hypnotic activity in Swiss albino mouse assessed as righting reflex at 0.75 mmol/kg, ip; format: ADME, organism-based; conditions: in vivo
[11] = Toxicity in Swiss albino mouse assessed as mortality at 0.75 mmol/kg, ip measured 7 to 11 mins before pentylenetetrazole challenge; format: organism-based; conditions: in vivo, read-out: Activity; procedure, shortened: as §3
Mus musculus [12] = test: Neurotoxicity in Swiss albino mouse assessed as inability to climb up backwards in a glass tube within 30 seconds at 3 mmol/kg, ip measured after 15 and 25 mins by Chimney test; format: toxicity, organism-based; conditions: in vivo; procedure, shortened: as §1
Mus musculus [13] = test: Anticonvulsant activity in Swiss albino mouse assessed as protection against pentylenetetrazole-induced convulsion at 3 mmol/kg, ip treated after 30 mins of pentylenetetrazole measured for 30 mins; format: functional
Mus musculus [14] = test: Anticonvulsant activity in Swiss albino mouse assessed as protection against maximal electroshock-induced convulsion at 3.0 mmol/kg, ip […]; format: functional
Procedure, shortened: (§4)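 Test agent given i.p. to mice; 30 min later electric shock applied through the ears, animals released immediately to observe maximal seizure; percentage protected recorded (10 animals per dose in dose-response runs).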

Mus musculus [15] = test: Anticonvulsant activity in Swiss albino mouse assessed as protection against maximal electroshock-induced convulsion at 1.5 mmol/kg, ip […]; format: functional
Procedure, shortened: (§5)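 Test compound given i.p. to mice; 30 min later, electric shock was applied through the ears while the mice were hand-restrained. The mice were then released to observe the maximal seizure. Each dose was tested in 10 animals and the percentage protected was recorded.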

Mus musculus [16] = test: Anticonvulsant activity in Swiss albino mouse assessed as protection against maximal electroshock-induced convulsion at 0.75 mmol/kg, ip […]; format: functional; procedure, shortened: as §4
Mus musculus [17] = test: Anticonvulsant activity in Swiss albino mouse assessed as protection against maximal electroshock-induced convulsion at 0.37 mmol/kg, ip […]; format: functional; procedure, shortened: as §5
Mus musculus [18] = test: Anticonvulsant activity in Swiss albino mouse assessed as protection against picrotoxin-induced convulsion at 1.5 mmol/kg, ip […] measured for 30 mins; format: functional
Procedure, shortened: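 Test compound given i.p.; 30 min later, picrotoxin 3.15 mg/kg s.c. was injected. Picrotoxin was freshly dissolved in 1 ml warmed 0.1 N HCl and made up with 0.9% NaCl. Each dose was tested in 10 animals and the percentage of mice protected from clonic convulsions was recorded.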

Mus musculus [19] = test: Anticonvulsant activity in Swiss albino mouse assessed as protection against bicuculline-induced convulsion at 3.0 mmol/kg, ip […] measured for 30 mins; format: functional
Procedure, shortened: (§6)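 Mice (6 per compound) dosed i.p.; 30 min later given bicuculline 1 mg/kg s.c. (freshly dissolved in 1 ml warmed 0.1 N HCl, made up with 0.9% NaCl), then observed 30 min; percentage anticonvulsion (animals protected) calculated. Dose-response runs used 10 animals per dose.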

Mus musculus [20] = test: Anticonvulsant activity in Swiss albino mouse assessed as protection against bicuculline-induced convulsion at 1.5 mmol/kg, ip […] measured for 30 mins; format: functional; procedure, shortened: as §6
Mus musculus [21] = test: Anticonvulsant activity in Swiss albino mouse assessed as protection against bicuculline-induced convulsion at 0.75 mmol/kg, ip […] measured for 30 mins; format: functional; procedure, shortened: as §6
Mus musculus [22] = test: Anticonvulsant activity in Swiss albino mouse assessed as protection against bicuculline-induced convulsion at 0.37 mmol/kg, ip […] measured for 30 mins; format: functional; procedure, shortened: as §6
Mus musculus [23] = test: Anticonvulsant activity in ip dosed Swiss albino mouse assessed as protection against maximal electroshock-induced convulsion; format: functional; procedure, shortened: as §4
[24] = Toxicity in ip dosed Swiss albino mouse assessed as sedative effect; format: organism-based; conditions: in vivo
Mus musculus [25] = species: Mus musculus; test: Protective index, ratio of TD50 for Swiss albino mouse to ED50 for anticonvulsant activity in Swiss albino mouse; format: functional
Procedure, shortened: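 TD50 (median sedative dose) divided by ED50 (median effective dose), from dose-response curves at 10 mice per dose; 95% confidence limits given.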

[26] = Toxicity in Swiss albino mouse by Spearman-Karber method; format: organism-based; conditions: in vivo
Procedure, shortened: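 LD50 in mice was determined by the Spearman–Karber method, with doses chosen at equal logarithmic intervals. 95% confidence limits were reported.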

[27] = Therapeutic index, ratio of LD50 for Swiss albino mouse to ED50 for anticonvulsant activity in Swiss albino mouse; format: organism-based; conditions: in vivo, read-out: Ratio LD50/ED50
Procedure, shortened: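 TI was calculated as LD50/ED50. ED50 came from dose-response curves in 10 mice per dose. LD50 was determined by the Spearman–Karber method, with doses at equal logarithmic intervals.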

Mus musculus [28] = test: Neurotoxicity in Swiss albino mouse assessed as effect on motor activity at 3 mmol/kg, ip after 30 mins; format: toxicity, organism-based; conditions: in vivo, 0.5 h; procedure, shortened: as §2
Mus musculus [29] = test: Hypnotic activity in Swiss albino mouse assessed as righting reflex at 3 mmol/kg, ip; format: ADME, organism-based; conditions: in vivo
[30] = Toxicity in Swiss albino mouse assessed as mortality at 3 mmol/kg, ip measured 7 to 11 mins before pentylenetetrazole challenge; format: organism-based; conditions: in vivo, read-out: Activity; procedure, shortened: as §3
Mus musculus [31] = test: Neurotoxicity in Swiss albino mouse assessed as inability to climb up backwards in a glass tube within 30 seconds at 0.37 mmol/kg, ip measured after 15 and 25 mins by Chimney test; format: toxicity, organism-based; conditions: in vivo; procedure, shortened: as §1
Mus musculus [32] = test: Anticonvulsant activity in Swiss albino mouse assessed as protection against pentylenetetrazole-induced convulsion at 0.37 mmol/kg, ip treated 30 mins before pentylenetetrazole measured for 30 mins
[33] = Toxicity in Swiss albino mouse assessed as mortality at 1.38 mmol/kg, sc; format: organism-based; conditions: in vivo, read-out: Activity
Mus musculus [34] = test: Anticonvulsant activity in Swiss albino mouse assessed as protection against pentylenetetrazole-induced convulsion at 1.38 mmol/kg, ip treated after 30 mins of pentylenetetrazole measured for 30 mins; format: functional
Mus musculus [35] = test: Neurotoxicity in Swiss albino mouse assessed as inability to climb up backwards in a glass tube within 30 seconds at 1.38 mmol/kg, ip measured after 15 and 25 mins by Chimney test; format: toxicity, organism-based; conditions: in vivo
Procedure, shortened: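 Chimney test: at 15 and 25 min after dosing, inability of mice to climb backwards up a glass tube (25 cm long, 3 cm inner diameter) within 30 s was scored as neurological deficit.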

Row | Structure (SMILES) | Activity (Mus musculus [1]) [%] | Activity (Mus musculus [2]) [%] | Activity (Mus musculus [4]) [%] | Activity (Mus musculus [5]) [%] | Activity (Mus musculus [6]) [%] | mortality [7] [%] | Activity (Mus musculus [8]) [%] | Activity (Mus musculus [9]) [%] | Activity (Mus musculus [10]) [%] | mortality [11] [%] | Activity (Mus musculus [12]) [%] | Activity (Mus musculus [13]) [%] | Activity (Mus musculus [14]) [%] | Activity (Mus musculus [15]) [%] | Activity (Mus musculus [16]) [%] | Activity (Mus musculus [17]) [%] | Activity (Mus musculus [18]) [%] | Activity (Mus musculus [19]) [%] | Activity (Mus musculus [20]) [%] | Activity (Mus musculus [21]) [%] | further results
1 | O=C1CCCN2C(=N1)Sc1ccccc12 | 70 | 0 | 0 | 0 | 0 | 0 | – | – | – | – | – | – | – | – | – | – | – | – | – | – | Activity (Mus musculus [3]): 0%
2 | O=C1CCCN2C(=N1)Sc1cc(Cl)ccc12 | 50 | 25 | 25 | 33 | 0 | 0 | 0 | 20 | 0 | 0 | 100 | 100 | 33 | 0 | 0 | 0 | 20 | 100 | 66 | 10 | Activity (Mus musculus [22]): 10%; ED50 (Mus musculus [23]): 380 mg/kg; TD50 [24]: 417 mg/kg; Ratio TD50/ED50 (Mus musculus [25]): 1.09; LD50 [26]: 617 mg/kg; selectivity ratio [27]: 1.62; Activity (Mus musculus [28]): 67%; Activity (Mus musculus [29]): 20%; mortality [30]: 0%; Activity (Mus musculus [31]): 0%; Activity (Mus musculus [32]): 0%
3 | O=C1CCCN2C(=N1)Oc1ccc(Cl)cc12 | 67 | 33 | 50 | 50 | 0 | 0 | 17 | 33 | 0 | 0 | 100 | 100 | 70 | 10 | 0 | 0 | 40 | 100 | 50 | 20 | Activity (Mus musculus [22]): 0%; ED50 (Mus musculus [23]): 251 mg/kg; TD50 [24]: 355 mg/kg; Ratio TD50/ED50 (Mus musculus [25]): 1.41; LD50 [26]: 537 mg/kg; selectivity ratio [27]: 2.14; Activity (Mus musculus [28]): 80%; Activity (Mus musculus [29]): 17%; mortality [30]: 0%; Activity (Mus musculus [31]): 0%; Activity (Mus musculus [32]): 0%
4 | CCCC(CCC)C(=O)[O-].[Na+] [VALPROATE SODIUM] | – | – | – | – | – | – | – | – | – | – | – | – | – | – | – | – | – | – | – | – | mortality [33]: 0%; Activity (Mus musculus [34]): 100%; Activity (Mus musculus [35]): 100%
